Source: ChEMBL document CHEMBL2062518, “Total synthesis and biological evaluation of transvalencin Z” (J Nat Prod, 2012)

Key:
[1] = test system: Mycolicibacterium smegmatis; assay: Antimicrobial activity against Mycobacterium smegmatis ATCC 607 after 24 to 48 hrs; format: functional
In short: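 M. smegmatis streaked from glycerol stock onto nutrient agar (1.5%), then grown at 37 °C in nutrient broth with Tyloxapol added to prevent clumping, to OD600 1.0. Diluted to OD600 0.003 and exposed to compound dilutions from DMSO stocks. Absorbance at 600 nm read at 24 and 48 h, 690 nm background subtracted, normalized to DMSO controls; MIC99.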

[2] = test system: Mycolicibacterium smegmatis; assay: Antimicrobial activity against Mycobacterium smegmatis MC24517 after 24 to 48 hrs; format: functional
In short: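 Grown from glycerol stock on nutrient agar (1.5%) at 37 °C for 24 h, with Tyloxapol added to prevent clumping. Colonies were grown in nutrient broth to OD600 1.0, diluted to OD600 0.003 and incubated with compound dilutions (1% DMSO stocks). OD600 was read at 24 and 48 h, corrected for 690 nm background and standardised to DMSO controls.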

[3] = test system: Mycobacterium tuberculosis; assay: Antimicrobial activity against Mycobacterium tuberculosis H37Rv after 24 to 48 hrs; format: functional
[4] = test system: Escherichia coli; assay: Antimicrobial activity against Escherichia coli ATCC 25922 after 24 to 48 hrs; format: functional
In short: (§1)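 Broth microdilution at 37 °C. Glycerol stocks streaked on 1.5% agar for 24 h. Single colonies grown in broth to OD600 1.0: trypticase soy for E. coli, P. aeruginosa and S. aureus; nutrient broth for A. baumannii and K. pneumoniae; brain heart infusion for E. faecalis. Diluted to OD600 0.003 with compound dilutions from DMSO stocks. OD600 read at 24 and 48 h, 690 nm background subtracted, normalized to DMSO control; MIC99.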

[5] = test system: Acinetobacter baumannii; assay: Antimicrobial activity against Acinetobacter baumannii ATCC 19606 after 24 to 48 hrs; format: functional; details: ATCC 19606 = CIP 70.34 = JCM 6841; in short: as §1
[6] = test system: Klebsiella pneumoniae; assay: Antimicrobial activity against Klebsiella pneumoniae ATCC 13883 after 24 to 48 hrs; format: functional; in short: as §1
[7] = test system: Pseudomonas aeruginosa; assay: Antimicrobial activity against Pseudomonas aeruginosa ATCC 27853 after 24 to 48 hrs; format: functional; in short: as §1
[8] = test system: Bacillus subtilis; assay: Antimicrobial activity against Bacillus subtilis ATCC 6633 after 24 to 48 hrs; format: functional
[9] = test system: Enterococcus faecalis; assay: Antimicrobial activity against Enterococcus faecalis ATCC 51299 after 24 to 48 hrs; format: functional; in short: as §1
[10] = test system: Staphylococcus aureus; assay: Antimicrobial activity against methicillin-susceptible Staphylococcus aureus clinical isolate IDRL 8545 after 24 to 48 hrs; format: functional; in short: as §1
[11] = test system: Staphylococcus aureus; assay: Antimicrobial activity against methicillin-resistant Staphylococcus aureus ATCC 43300 after 24 to 48 hrs; format: functional
In short: (§2)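 Streaked from glycerol stock onto trypticase soy agar, 37 °C, 24 h. Single colonies were grown in trypticase soy broth to OD600 1.0 and diluted to OD600 0.003. Cells were incubated with compound at varying concentrations (1% DMSO stocks). Absorbance was read at 600 nm at 24 and 48 h, minus 690 nm background and relative to DMSO controls.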

[12] = test system: Staphylococcus aureus; assay: Antimicrobial activity against methicillin-resistant Staphylococcus aureus clinical isolate IDRL 6169 after 24 to 48 hrs; format: functional; in short: as §2
[13] = test system: Candida albicans; assay: Antifungal activity against Candida albicans ATCC 10231 after 24 to 48 hrs; format: functional
In short: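 C. albicans streaked from glycerol stock onto YM agar and grown at 30 °C for 24 h. A single colony was grown in YM broth to OD600 1.0, diluted to OD600 0.003 and incubated with compound dilutions from DMSO stocks. Read at 600 nm at 24 and 48 h, 690 nm background subtracted, normalized to DMSO controls; MIC99.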

[14] = Cytotoxicity against african green monkey Vero cells after 72 hrs by MTT assay; format: cell-based; details: chlorocebus sabaeus, read-out: MIC50
In short: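 Vero cells (ATCC CCL-81) in MEM with 10% FBS, 1% PennStrep and 1% Glutamax, seeded at 3.0 × 10^4 cells/well and left to adhere overnight. Compound in DMSO added to final 100 to 0.16 μM, in triplicate, for 72 h at 37 °C, 4.5% CO2. MTT 1.0 mg/mL in phenol red-free RPMI for 3 h, formazan dissolved in isopropanol. A570 minus A690 gave % viability vs DMSO control; dose-response curves gave 50% growth-inhibitory concentration.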

Row | Structure (SMILES) | MIC99 [1] | MIC99 [2] [µM] | MIC99 [3] [µM] | MIC99 [4] | MIC99 [5] [µM] | MIC99 [6] [µM] | MIC99 [7] [µM] | MIC99 [8] | MIC99 [9] [µM] | MIC99 [10] [µM] | MIC99 [11] | MIC99 [12] [µM] | MIC99 [13] | CC50 at 72 h [14] [µM]
1 | O=CNCCCC[C@@H](NC(=O)[C@@H]1COC(c2ccccc2O)=N1)C(=O)O | > 100 µM | > 100 | > 200 | > 100 µM | > 100 | > 100 | > 100 | > 100 µM | > 100 | > 100 | > 100 µM | > 100 | > 100 µM | 154
2 | O=CNCCCC[C@H](NC(=O)[C@H]1COC(c2ccccc2O)=N1)C(=O)O | > 100 µM | > 100 | > 200 | > 100 µM | > 100 | > 100 | > 100 | > 100 µM | > 100 | > 100 | > 100 µM | > 100 | > 100 µM | > 200
3 | O=CNCCCCC(NC(=O)C1COC(c2ccccc2O)=N1)C(=O)O (stereo unspecified) [TRANSVALENCIN Z] | 0.125 µg/mL | – | – | > 64 µg/mL | – | – | – | 16 µg/mL | – | – | 1 µg/mL | – | > 64 µg/mL | –
4 | O=CNCCCC[C@H](NC(=O)[C@@H]1COC(c2ccccc2O)=N1)C(=O)O | > 100 µM | > 100 | > 200 | > 100 µM | > 100 | > 100 | > 100 | > 100 µM | > 100 | > 100 | > 100 µM | > 100 | > 100 µM | 164
5 | O=CNCCCC[C@@H](NC(=O)[C@H]1COC(c2ccccc2O)=N1)C(=O)O | > 100 µM | > 100 | > 200 | > 100 µM | > 100 | > 100 | > 100 | > 100 µM | > 100 | > 100 | > 100 µM | > 100 | > 100 µM | > 200
